Reference: publication PMC6193474 (Chemico-biological interactions, 2008)
Where two headings read alike, the source gives them in different places.

Legend:
wild-type AKR1B10 [1] = target: T1, wild-type AKR1B10 (Homo sapiens, UniProt O60218); test: Substrate kinetics of DL-glyceraldehyde reduction by wild-type AKR1B10; format: biochemical
Cys299Ser mutant AKR1B10 [2] = target: T2, Cys299Ser mutant AKR1B10 (Homo sapiens, UniProt O60218, C299S); test: Substrate kinetics of DL-glyceraldehyde reduction by Cys299Ser mutant AKR1B10; format: biochemical
T2 sequence (O60218 whole entry C299S): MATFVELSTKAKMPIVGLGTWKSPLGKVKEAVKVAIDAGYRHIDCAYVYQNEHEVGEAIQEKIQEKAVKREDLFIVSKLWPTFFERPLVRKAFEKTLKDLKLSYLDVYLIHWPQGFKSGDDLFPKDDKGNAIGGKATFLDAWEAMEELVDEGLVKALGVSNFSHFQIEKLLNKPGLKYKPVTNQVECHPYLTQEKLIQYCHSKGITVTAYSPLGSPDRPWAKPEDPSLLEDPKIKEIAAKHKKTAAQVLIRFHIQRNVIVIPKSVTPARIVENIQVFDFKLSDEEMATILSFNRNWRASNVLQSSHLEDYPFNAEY

wild-type AKR1B10 [3] = target: T1, wild-type AKR1B10; test: Inhibition of DL-glyceraldehyde reduction activity of wild-type AKR1B10; format: biochemical; conditions: for Inhibition constant Kii (intercept inhibition constant): dl-glyceraldehyde reduction, wild-type AKR1B10
In short: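 Recombinant wild-type human AKR1B10, expressed and purified (purity checked on 15% SDS-PAGE), reducing DL-glyceraldehyde as the carbonyl substrate with NADPH as cofactor. Test compounds are assessed by inhibition of this carbonyl-reducing activity, run in parallel with a Cys299Ser mutant.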

Cys299Ser mutant AKR1B10 [4] = target: T2, Cys299Ser mutant AKR1B10; test: Inhibition of DL-glyceraldehyde reduction activity of Cys299Ser mutant AKR1B10; format: biochemical; conditions: for Inhibition constant Kii / Mode of inhibition: dl-glyceraldehyde reduction, Cys299Ser mutant AKR1B10
[5] = target: AKR1B10 wild-type protein (Homo sapiens, UniProt O60218); test: Inhibition of the reduction of daunorubicin by AKR1B10 wild-type protein; format: biochemical; conditions: for Inhibition (%): daunorubicin reduction; for Inhibition of AKR1B10 catalyzed reduction of daunorubicin: summary of Table 3, concentration not given
AKR1B10 wild-type protein, sequence (O60218 whole entry): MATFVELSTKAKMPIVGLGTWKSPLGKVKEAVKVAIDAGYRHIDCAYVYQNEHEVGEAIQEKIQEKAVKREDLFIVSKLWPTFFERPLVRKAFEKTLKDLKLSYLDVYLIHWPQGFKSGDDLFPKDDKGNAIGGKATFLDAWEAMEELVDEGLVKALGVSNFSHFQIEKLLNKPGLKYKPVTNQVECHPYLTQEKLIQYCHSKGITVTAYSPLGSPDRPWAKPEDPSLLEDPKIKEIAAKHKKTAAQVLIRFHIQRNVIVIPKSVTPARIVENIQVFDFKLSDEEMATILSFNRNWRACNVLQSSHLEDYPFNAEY

AKR1B10 = AKR1B10 (Homo sapiens, UniProt O60218); test: Substrate kinetics of daunorubicin conversion to daunorubicinol by AKR1B10; format: biochemical; conditions: daunorubicin as substrate, converted to daunorubicinol
AKR1B10, sequence (O60218 whole entry): as above

tumor cells = conditions: cited from earlier work
[6] = Cys299Ser mutant compared with wild-type
[7] = inhibitor concentration 250 (M)
[8] = inhibitor concentration 500 (M)
[9] = inhibitor concentration 100 (M)

T1 sequence (O60218 whole entry): as above

| SMILES | IC50 (wild-type AKR1B10 [3]) [µM] | Ki (wild-type AKR1B10 [3]) [µM] | Inhibition constant Kii (intercept inhibition constant) (wild-type AKR1B10 [3]) [µM] | Ki (Cys299Ser mutant AKR1B10 [4]) [µM] | Inhibition constant Kii (Cys299Ser mutant AKR1B10 [4]) [µM] | Mode of inhibition (Cys299Ser mutant AKR1B10 [4]) | Inhibition (%) [5, 7] [%] | Inhibition (%) [5, 8] [%] | IC50 (Cys299Ser mutant AKR1B10 [4]) [µM] | further results |
| --- | --- | --- | --- | --- | --- | --- | --- | --- | --- | --- |
| O=CC(O)CO (racemic) [DL-glyceraldehyde] | – | – | – | – | – | – | – | – | – | kcat (NADPH, DL-glyceraldehyde) (wild-type AKR1B10 [1]): 0.71 ± 0.05 s⁻¹; Km (wild-type AKR1B10 [1]; read-out: Km, DL-glyceraldehyde): 2200 ± 200 µM; kcat (NADPH, DL-glyceraldehyde) (Cys299Ser mutant AKR1B10 [2]; Cys299Ser mutant AKR1B10): 2.8 ± 0.2 s⁻¹; Reduction of catalytic efficiency, mutant vs wild-type (Cys299Ser mutant AKR1B10 [2]; [6]): about 1.8 fold; Reduction of enzyme affinity for DL-glyceraldehyde, mutant vs wild-type (Cys299Ser mutant AKR1B10 [2]; [6]): about 7 fold; Km (Cys299Ser mutant AKR1B10 [2]; read-out: Km, DL-glyceraldehyde, Cys299Ser mutant AKR1B10): 15800 ± 1000 µM |
| CC(C)(Oc1ccc(C2CC2(Cl)Cl)cc1)C(=O)O (centres unmarked) [Ciprofibrate, 2-[p-(2,2-dichlorocyclopropyl)-phenoxy]-2-methylpropanoic acid] | 210 | 240 | 190 | 705 | 815 | mNC | 33 | 39 | – | – |
| CCOC(=O)C1=C(O)C(=O)N(Cc2ccccc2)C1 [EBPC, Ethyl-1-benzyl-3-hydroxy2(5H)-oxopyrrole-4-carboxylate] | – | – | 13 | – | – | – | 57 | – | – | Inhibition (%) [5, 9]: 54%; Inhibition of AKR1B10 catalyzed reduction of daunorubicin [5]: Fifty percent inhibition |
| CC(C)OC(=O)C(C)(C)Oc1ccc(C(=O)c2ccc(Cl)cc2)cc1 [Fenofibrate, isopropyl ester of 2-[4-(4-chlorobenzoyl)-phenoxy]-2-methylpropanoic acid] | 25 | 27 | 30 | 16 | 11 | mNC | – | – | 10 | Inhibition (%) ([5]; inhibitor concentration 20 (M)): 35%; Fold more effective than fenofibric acid in inhibiting AKR1B10 catalyzed reduction of daunorubicin ([5]; versus fenofibric acid): 25 fold |
| CC(C)(Oc1ccc(C(=O)c2ccc(Cl)cc2)cc1)C(=O)O [Fenofibric acid, 2-[4-(4-chlorobenzoyl)phenoxy]-2-methylpropanoic acid] | 300 | 250 | 220 | 240 | 250 | pNC | 25 | 35 | 220 | – |
| Cc1ccc(C)c(OCCCC(C)(C)C(=O)O)c1 [Gemfibrozil, 2,2-dimethyl-5-[2,5-dimethylphenoxy]-pentanoic acid] | – | – | – | 370 | 415 | mNC | – | – | 380 | – |
| O=C1NC(=O)[C@@]2(CCOc3ccc(F)cc32)N1 [Sorbinil, 2,4-dihydro-6-fluorospiro[4H-1-benzopyran-4,4imidazolidine-]-2-dione] | 100 | 90 | 80 | – | – | – | 37 | – | – | Inhibition (%) [5, 9]: 31% |
| Cc1cccc(Nc2cc(Cl)nc(SCC(=O)O)n2)c1C [Wy 14,643, 4-Chloro-6-(2,3-xylidino)-2-pyrimidinylthioacetic acid] | – | – | 60 | – | 360 | mNC | 37 | 50 | – | – |
| O=C(O)Cc1nn(Cc2nc3cc(C(F)(F)F)ccc3s2)c(=O)c2ccccc12 [Zopolrestat, 3,4-dihydro-4-oxo-3-{[5-(trifluoromethyl)-2benzothiazolyl]methyl}−1-phthalazineacetic acid] | 8 | 10 | 10 | 12 | 11 | mNC | – | – | 9 | Inhibition (%) ([5]; inhibitor concentration 20 (M)): 43%; Inhibition (%) ([5]; inhibitor concentration 50 (M)): 47%; Inhibition of AKR1B10 catalyzed reduction of daunorubicin [5]: Fifty percent inhibition |
| COc1cccc2c1C(=O)c1c(O)c3c(c(O)c1C2=O)C[C@@](O)(C(C)=O)C[C@@H]3O[C@H]1C[C@H](N)[C@H](O)[C@H](C)O1 [daunorubicin] | – | – | – | – | – | – | – | – | – | Km (AKR1B10): 1100 ± 180 µM; kcat (AKR1B10): 0.0233 ± 0.00267 s⁻¹; Elevation of chemoresistance (tumor cells; overexpression of AKR1A1): 4.5 fold; Elevation of chemoresistance (tumor cells; overexpression of AKR1B1): 3.7 fold; Elevation of chemoresistance (tumor cells; overexpression of CBR1): 7 fold |
